Source: PubChem
An excerpt weighted towards active compounds, which were near 3.1% of everything screened.
GalR3 antag – blocks the human galanin receptor 3; AID 651719; HEK293 GalR3-CNG cAMP membrane potential fluorescence; galR3 body fused to GalR1 C-terminus; actives 0.44% (n = 360,000); O60755; inhibition, % at 3 µM;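 active means inhibition above the screen-wide average plus 3 SD, cut at about 13% in these data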;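 further: forskolin and galanin both at EC90 stimulate the cells; cAMP rise reported by CNG channel membrane potential dye signal; 0% = forskolin plus galanin with DMSO and 100% = forskolin alone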
OX1R antag-1 – OX1R (human) antagonism | OX1R-expressing cells, FRET antagonist read-out | actives 1.8% (n = 330,000) | O43613 | inhibition, % at 6.6 µM | AID 485270; in the data active means inhibition mostly above about 38%, no sharp cut-off; inactive means mostly below about 40%;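 further: 0% = agonist challenge alone and 100% = reference antagonist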
Target sequence (O43613 whole entry, looked up): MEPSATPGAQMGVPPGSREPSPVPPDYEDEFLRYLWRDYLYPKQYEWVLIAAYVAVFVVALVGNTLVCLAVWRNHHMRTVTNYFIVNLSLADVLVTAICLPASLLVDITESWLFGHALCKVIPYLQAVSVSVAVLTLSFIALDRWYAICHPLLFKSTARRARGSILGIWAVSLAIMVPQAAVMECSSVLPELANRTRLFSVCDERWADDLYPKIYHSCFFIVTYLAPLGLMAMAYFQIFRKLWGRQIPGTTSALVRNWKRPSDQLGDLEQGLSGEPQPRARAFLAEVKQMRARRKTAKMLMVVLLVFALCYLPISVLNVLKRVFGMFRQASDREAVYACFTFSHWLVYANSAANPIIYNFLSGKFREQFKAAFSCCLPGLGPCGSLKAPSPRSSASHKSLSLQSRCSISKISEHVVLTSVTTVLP
GPR7 antagonist – human neuropeptides B/W receptor 1 antagonism | inhibition, % at 4.4 µM | GPR7-expressing cells, fluorescence antagonist assay | actives 1.1% (n = 290,000); in the data active means inhibition above about 16%, passing the limit was not always enough;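 further: cells stimulated with the agonist NPW; 0% = agonist with vehicle and 100% = vehicle without agonist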
CHO parental Ca – signal in parental CHO cells, OX1R antagonist counter-screen; actives 0.63% (n = 330,000); inhibition, % at 5.6 µM; parental CHO-K1, ATP-induced calcium, Fluo-8 fluorescence;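 active means inhibition above that plate's mean sample inhibition plus 3 SD, cut at about 26% in these data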;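 further: 0% = ATP-challenged DMSO wells and 100% = DMSO wells without ATP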
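Assay system – parental CHO cells · Reagent – ATP stimulus · Detection – intracellular calcium via Fluo-8 no-wash fluorescent dye · Evaluation – percent inhibition of ATP-evoked calcium rise, normalized to controls · Controls – ATP wells versus no-ATP DMSO wells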
OX1R antag-2 – blocks the human orexin 1 receptor | inhibition, % at 5 µM | CHO/OX1R cells, Fluo-8 calcium fluorescence, orexin A | actives 0.43% (n = 330,000) | O43613;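 active means inhibition above its plate's threshold, mean inhibition of all tested compounds on the plate plus 3 SD, cut at about 37% in these data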;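 further: 0% = orexin A challenge wells and 100% = SB-334867-A antagonist wells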
OX1R HTRF conf – confirmation of human orexin 1 receptor antagonists, HTRF format; OX1R-expressing cells, HTRF antagonist assay; shares compounds with OX1R antag-1; inhibition, % at 6.6 µM; actives 49% (n = 1,800); in the data active means inhibition above about 55%;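 further: CHO cells expressing OX1R stimulated with orexin A at about EC80; 0% = agonist challenge alone and 100% = reference antagonist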
CHO-K1 HTRF cnt – counter-screen for OX1R antagonists: effect in parental CHO-K1 cells. shares compounds with OX1R antag-1. HTRF counterscreen. inhibition, % at 6.6 µM. actives 48% (n = 1,800). AID 493232; in the data active means inhibition above about 17%;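 further: 0% = agonist challenge with vehicle and 100% = vehicle alone without agonist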
GalR3 antag conf – confirmation of human galanin receptor 3 antagonists; inhibition, % at 3 µM; actives 59% (n = 1,600); shares compounds with GalR3 antag; HEK293 GalR3 CNG cAMP biosensor, membrane potential fluorescence; galR3 fused to GalR1 carboxy tail; challenged with forskolin and galanin at EC90;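 active means inhibition above the primary screen's cutoff, the mean inhibition of all screened compounds plus 3 SD, cut at about 13% in these data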;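 further: 0% = forskolin plus galanin and 100% = forskolin alone with DMSO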
HEK-CNG parental – acts as nonspecific agonist in parental HEK-CNG cells. HEK293-CNG parental cells, cAMP membrane potential fluorescence; normalised: DMSO wells 0%, forskolin wells 100%. shares compounds with GalR3 antag. actives 10% (n = 1,600). AID 652268. activation, % at 3 µM; in the data active means activation above about 1.3%
Starred values were filed as active, the others as inactive.

Screening O=c1[nH]c(O)c(C=Nc2ccccc2[N+](=O)[O-])c(=O)[nH]1 returned OX1R antag-1 17.8, GPR7 antagonist -3.7, CHO parental Ca -7.0 and OX1R antag-2 -16.9.
`Cc1ccc(N=Nc2c(O)[nH]c(=O)[nH]c2=O)c([N+](=O)[O-])c1` gave GalR3 antag 0.7, OX1R antag-1 123.8*, GPR7 antagonist -1.5, CHO parental Ca -3.2, OX1R antag-2 -7.5, OX1R HTRF conf 38.0 and CHO-K1 HTRF cnt 56.2*.
Screening CC(C)c1ccc(N=Nc2c(O)[nH]c(=O)[nH]c2=O)cc1 returned GalR3 antag -3.6, OX1R antag-1 19.9, GPR7 antagonist -4.1, CHO parental Ca -0.5 and OX1R antag-2 -7.5.
CCN1CCC2(CC1)NC(=O)c1ccccc1O2 was read as GalR3 antag -2.8, OX1R antag-1 11.4, GPR7 antagonist -13.6, CHO parental Ca -0.8 and OX1R antag-2 1.7.
Screening O=C1OC(c2ccc([N+](=O)[O-])cc2)=N/C1=C/N1CC2CC(C1)c1cccc(=O)n1C2 (stereo not given) returned GalR3 antag -2.9, OX1R antag-1 80.4*, GPR7 antagonist -6.2, CHO parental Ca -16.2, OX1R antag-2 -5.0, OX1R HTRF conf 24.9 and CHO-K1 HTRF cnt 17.7*.
COc1ccc(C2=NS(=O)(=O)N(C)C(C(=O)N3CCC4(CC3)OCCO4)=C2)cc1OC was read as GalR3 antag -5.1, OX1R antag-1 14.2, GPR7 antagonist 1.5, CHO parental Ca -6.1 and OX1R antag-2 -7.0.
Screening O=c1[nH]c(O)c(N=Nc2ccc([N+](=O)[O-])cc2)c(=O)[nH]1 returned GalR3 antag 0.1, OX1R antag-1 88.8*, GPR7 antagonist -2.7, CHO parental Ca 1.7, OX1R antag-2 -24.6, OX1R HTRF conf 61.9* and CHO-K1 HTRF cnt 98.6*.
`CN1CCN(c2ccc([N+](=O)[O-])c3cccnc23)CC1` gave GalR3 antag -10.0, OX1R antag-1 128.2*, GPR7 antagonist 11.5, CHO parental Ca -16.5, OX1R antag-2 -21.2, OX1R HTRF conf 43.1 and CHO-K1 HTRF cnt 64.2*.
For CCOC(=O)Cn1cc(C(=O)c2ccccc2F)c2ccccc21 the results were GalR3 antag -2.4, OX1R antag-1 9.7, GPR7 antagonist -11.8, CHO parental Ca -16.1 and OX1R antag-2 -19.6.
Screening CCC1C=CC=CC[C@H](C)[C@@H](O)[C@](C)(O)C(=O)[C@@H](C)[C@H](O)[C@@H](C)C(=O)[C@H](C)[C@@H](O)[C@H](C)C=CC(=O)OC2[C@@H](C)C(CC1)OC1(CC[C@@H](C)C(C[C@H](C)O)O1)[C@@H]2C (stereo not given in full) returned OX1R antag-1 38.8, CHO parental Ca -10.5 and OX1R antag-2 -23.1.
CCc1nnc(NC(=O)CCc2nc(C3=CCN(C)CC3)no2)s1 was read as GalR3 antag -1.8, OX1R antag-1 98.2*, GPR7 antagonist -13.0, CHO parental Ca -4.2, OX1R antag-2 -0.8, OX1R HTRF conf 14.2 and CHO-K1 HTRF cnt 10.8.
Clc1ccc([C@H]2CC3CCC2N3)cn1 (stereo not given in full) was read as GalR3 antag -1.0.
For Nc1cc(Cl)c2nonc2c1[N+](=O)[O-] the results were GalR3 antag 35.3*, OX1R antag-1 113.3*, GPR7 antagonist 5.2, CHO parental Ca 25.0, OX1R antag-2 31.1, OX1R HTRF conf 84.8*, CHO-K1 HTRF cnt 84.5*, GalR3 antag conf 20.2* and HEK-CNG parental 0.9.
For CCOC(=O)Cn1cc([N+](=O)[O-])nc1[N+](=O)[O-] the results were GalR3 antag 3.5, OX1R antag-1 92.3*, GPR7 antagonist -4.8, CHO parental Ca -0.2, OX1R antag-2 -13.5, OX1R HTRF conf 42.1 and CHO-K1 HTRF cnt 53.2*.
For O=[N+]([O-])c1ccc(N2CCNCC2)c2ncccc12 the results were GPR7 antagonist 3.0.
CCCCCCC[n+]1ccc(-c2cc[n+](CCCCCCC)cc2)cc1 was read as GalR3 antag -2.8, OX1R antag-1 140.1*, GPR7 antagonist 0.4, CHO parental Ca -10.4, OX1R antag-2 -10.4, OX1R HTRF conf 60.3* and CHO-K1 HTRF cnt 91.5*.
Screening CC[C@@H](O)C[C@H]1CCC[C@@]2(C[C@@H]3OC(=O)/C=C/[C@@](C)(O)[C@@H](O)[C@H](C)[C@@H](O)[C@H](OC4CCC(N(C)C)C(C)O4)[C@@H](O)[C@](C)(O)CCCCC/C=C/[C@@H]4CC(C)(C)O[C@@]4(O)C[C@H](O2)[C@H]3C)O1 (stereo not given in full) returned GalR3 antag 6.9.
c1ccc2c[n+](CCCCCCCCCC[n+]3ccc4ccccc4c3)ccc2c1 was read as GalR3 antag -4.8.
CCC1(CC)C(=O)N(C)C(=O)NC1=NC was read as GalR3 antag -2.7, OX1R antag-1 10.6, GPR7 antagonist -10.3, CHO parental Ca -11.5 and OX1R antag-2 -24.3.
CCC(=Nc1ccccc1N)c1c(O)[nH]c(=O)[nH]c1=O was read as GalR3 antag -3.0, OX1R antag-1 8.1, GPR7 antagonist -3.2, CHO parental Ca -13.9 and OX1R antag-2 -35.7.
For O=C1NC(=O)C(=Cc2ccc(N3CCOCC3)o2)C(=O)N1 the results were GalR3 antag -4.8, OX1R antag-1 92.2*, GPR7 antagonist -5.5, CHO parental Ca 2.6, OX1R antag-2 -15.1, OX1R HTRF conf 49.6 and CHO-K1 HTRF cnt 99.2*.
Cc1ccc(C(=O)O)cc1N=Nc1c(O)[nH]c(=O)[nH]c1=O was read as GalR3 antag 0.1, OX1R antag-1 154.1*, GPR7 antagonist -8.1, CHO parental Ca -2.6, OX1R antag-2 3.5, OX1R HTRF conf 57.5* and CHO-K1 HTRF cnt 100.7*.
`C[n+]1ccc(-c2ccccc2)c2ccccc21` gave GalR3 antag -5.9, OX1R antag-1 96.5*, CHO parental Ca -1.4, OX1R antag-2 4.2, OX1R HTRF conf 76.5* and CHO-K1 HTRF cnt 84.0*.
`O=C(O)c1cccc(N=Nc2c(O)[nH]c(=O)[nH]c2=O)c1` gave GalR3 antag -3.9, OX1R antag-1 137.7*, GPR7 antagonist -2.6, CHO parental Ca -12.9, OX1R antag-2 3.3, OX1R HTRF conf 61.8* and CHO-K1 HTRF cnt 92.3*.
